Activity calls are given as the source filed them. No cut-off for these calls is given here.
Key:
[1] = Inhibition of ASM in dog MDCK cells co-expressing recombinant full length mGFP-tagged KRAS G12V mutant and mCherry-CAAX assessed as reduction in plasma membrane localization of KRAS mutant incubated for 48 hrs by confocal microscopic analysis; format: cell membranes, Canis lupus familiaris
How it was run: (§1)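 MDCK cells stably co-expressing mGFP-KRAS G12V or mGFP-LactC2 with mCherry-CAAX (HRAS 179–189 C181S/C184S) grown on coverslips in DMEM/10% FBS. Treated 48 h with 0.1% DMSO or graded drug, fixed in 4% paraformaldehyde, then quantitative confocal imaging. Mislocalization scored as the Manders fraction of mCherry-CAAX co-localizing with the GFP probe. IC50 and Emax from three independent experiments.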

[2] = tested on: MDCK; experiment: Inhibition of ASM in dog MDCK cells co-expressing recombinant full length mGFP-tagged KRAS G12V mutant and mCherry-CAAX assessed as reduction in plasma membrane localization of KRAS mutant incubated for 48 hrs by confocal microscopic analysis relative to control; format: cell membranes; conditions: Canis lupus familiaris; how it was run: as §1
[3] = tested on: MDCK; experiment: Reduction in expression of human GFP-tagged ASM transfected in dog MDCK cells at 5 uM incubated for 48 hrs by western blot analysis; format: functional, cell-based; conditions: Canis lupus familiaris
How it was run: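 SMPD1-GFP-expressing MDCK cells treated 48 h with 5 µM compound, washed in cold PBS and lysed in Tris pH 7.5 buffer with NaF, EGTA, DTT, vanadate, 1% NP40 and protease inhibitors. 20 µg of protein resolved by SDS-PAGE and immunoblotted. Signals detected by enhanced chemiluminescence and quantified by densitometry.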

[4] = tested on: MDCK; experiment: Inhibition of ASM in dog MDCK cells co-expressing recombinant full length mGFP-tagged KRAS G12V mutant and mCherry-CAAX assessed as reduction in plasma membrane localization of KRAS mutant at 1 uM incubated for 48 hrs followed by incubation with recombinant ASM in continued presence of compound for 60 mins by confocal microscopic analysis; format: cell membranes; conditions: Canis lupus familiaris, time 49.0 hrs
How it was run: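 MDCK cells stably co-expressing mGFP-KRAS G12V and mCherry-CAAX seeded on glass coverslips and grown 48 h with or without compound. Medium then replaced with fresh medium containing 2 units/mL recombinant ASM, drug continued, for 60 min. Cells mounted in mowiol and imaged by confocal microscopy. Mislocalization scored by Manders coefficient.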

[5] = tested on: MEF; experiment: Cytotoxicity against mouse MEF cells expressing BRAF V600E mutant and wild type KRAS assessed as reduction in cell growth incubated for 72 hrs by CyQuant proliferation assay; format: functional, cell-based
How it was run: (§2)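 Cells seeded in 96-well plates; after 24 h fresh growth medium with 0.1% DMSO vehicle or drug added (highest dose 30 µM for cancer lines), grown 72 h at 37 °C, 5% CO2. Live cell number measured by CyQUANT fluorescence. IC50 from three independent experiments. MEFs were isogenic lines carrying oncogenic BRAF or KRAS.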

[6] = tested on: MEF; experiment: Antiproliferative activity against mouse MEF cells expressing KRAS G12V mutant assessed as reduction in cell growth incubated for 72 hrs by CyQuant proliferation assay; format: functional, cell-based; how it was run: as §2
[7] = Antiproliferative activity against human MOH cells expressing KRAS mutant assessed as reduction in cell growth incubated for 72 hrs by CyQuant proliferation assay; format: functional, cell-based; how it was run: as §2
[8] = tested on: SK-CO-1; experiment: Antiproliferative activity against human SK-CO-1 cells expressing mutant KRAS assessed as reduction in cell growth incubated for 72 hrs by CyQuant proliferation assay; format: functional, cell-based; conditions: SK-CO-1, 72 h; how it was run: as §2
[9] = tested on: KLE; experiment: Antiproliferative activity against human KLE cells expressing wild type KRAS assessed as reduction in cell growth upto 30 uM incubated for 72 hrs by CyQuant proliferation assay; format: functional, cell-based; conditions: dose microM <=30, time 72.0 hrs; how it was run: as §2
[10] = Toxicity in nu/nu mouse xenografted with human MIA PaCa-2 cells assessed as effect on body weight at 1 to 5 mg/kg, ip administered once daily for 5 days with 2 days break; format: organism-based; conditions: in vivo, 120 h, dose 1-5 mg/kg, time 5 day
[11] = tested on: Mus musculus; experiment: In vivo inhibition of ASM in nu/nu mouse xenografted with human MIA PaCa-2 cells harboring KRAS mutation assessed as increase in SM accumulation in tumor at 12.5 mg/kg, ip administered once daily for 5 days with 2 days break by GFP-lysenin staining based confocal laser microscopy; format: functional, organism-based; conditions: time 5.0 day
How it was run: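 Sections of MiaPaCa-2 xenograft tumors from i.p.-treated nu/nu mice (12.5 mg/kg) stained with GFP-tagged lysenin to detect sphingomyelin.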

[12] = tested on: Mus musculus; experiment: In vivo inhibition of KRAS signaling in nu/nu mouse xenografted with human MIA PaCa-2 cells harboring KRAS mutation assessed as decrease in ERK phosphorylation in tumor at 1 to 5 mg/kg, ip administered once daily for 5 days with 2 days break by immunohistochemistry; format: functional, organism-based; conditions: dose 1-5 mg/kg, time 5.0 day
How it was run: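 Paraffin tumor sections of 4–5 µm were deparaffinized and given heat antigen retrieval in 10 mM sodium citrate. Endogenous peroxidase was quenched and sections blocked in 2.5% normal goat serum. Primary antibody (pERK or cleaved caspase 3) applied overnight at 4 °C, biotinylated secondary 1:250 for 45 min at rt, then ABC reagent 30 min and DAB development. Rabbit IgG served as control.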

[13] = tested on: Mus musculus; experiment: In vivo inhibition of Ca2+ channel in nu/nu mouse xenografted with human MIA PaCa-2 cells harboring KRAS mutation assessed as blood vessel dialation in tumor at 1 to 5 mg/kg, ip administered once daily for 5 days with 2 days break by immunostaining; format: functional, organism-based; conditions: dose 1-5 mg/kg, time 5.0 day
[14] = target: T1, Sphingomyelin phosphodiesterase (Homo sapiens) (UniProt P17405); experiment: Inhibition of human GFP-tagged ASM expressed in dog MDCK cells using sphingomyelin as substrate at 5 uM incubated for 48 hrs by Amplex Red dye based fluorescence analysis; format: cell-based
T1 sequence (whole entry): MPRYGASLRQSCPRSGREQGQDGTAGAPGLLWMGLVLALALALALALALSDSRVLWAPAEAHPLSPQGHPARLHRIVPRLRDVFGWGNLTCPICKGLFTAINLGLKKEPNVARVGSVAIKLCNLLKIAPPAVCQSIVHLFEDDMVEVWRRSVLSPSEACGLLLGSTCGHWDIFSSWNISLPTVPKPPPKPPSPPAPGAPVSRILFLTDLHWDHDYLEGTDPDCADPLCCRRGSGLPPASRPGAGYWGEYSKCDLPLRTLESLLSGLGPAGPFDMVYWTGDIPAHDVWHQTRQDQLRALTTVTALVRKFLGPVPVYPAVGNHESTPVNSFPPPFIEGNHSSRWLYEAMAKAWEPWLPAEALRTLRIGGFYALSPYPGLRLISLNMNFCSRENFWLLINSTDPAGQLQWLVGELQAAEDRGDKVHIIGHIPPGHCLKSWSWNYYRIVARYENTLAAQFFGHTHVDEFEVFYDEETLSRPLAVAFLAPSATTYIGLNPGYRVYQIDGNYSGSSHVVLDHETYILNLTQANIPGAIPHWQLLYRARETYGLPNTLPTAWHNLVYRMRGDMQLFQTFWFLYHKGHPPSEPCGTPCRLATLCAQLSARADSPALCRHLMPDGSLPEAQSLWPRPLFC
How it was run: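 MDCK cells stably expressing human SMPD1-GFP treated 48 h at 5 µM. Whole-cell lysate, made without DTT, mixed with 50 mM sodium acetate pH 5.0 plus sphingomyelin and held 1 h at 37 °C. pH then raised to 7.4 with Amplex Red mix (100 µM Amplex Red, 2 U/mL HRP, 0.2 U/mL choline oxidase, 8 U/mL alkaline phosphatase, 100 mM Tris pH 8.0), 60 min at 37 °C. Fluorescence read at Ex 540/Em 590 nm. Controls: 0.1 U/mL SMase (positive), buffer alone (negative).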

Compound | IC50 [1] [µM] | Emax [2] | inhibition [3] | inhibition [4] | IC50 [5] [µM] | IC50 [6] [µM] | IC50 [7] [µM] | IC50 [8] [µM] | Activity [9] | Activity [10] | inhibition [11] | inhibition [12] | inhibition [13] | inhibition [14]
COc1ccc([C@@H](C)N(CC=C(c2ccccc2)c2ccccc2)CCCN2CCN(C)CC2)cc1 | 0.02 | 0.81 | inactive | inactive | 7.9 | 2.9 | 3.8 | 3.5 | inactive | Non-Toxic | inactive | Active | inactive | Active
COc1ccc([C@@H](C)N(CC=C(c2ccccc2)c2ccccc2)CCN2CCCC2)cc1 | 0.3 | 0.85 | Active | inactive | 8.5 | 2.6 | 3.6 | 3 | inactive | Non-Toxic | Active | Active | inactive | Active

Source: ChEMBL document CHEMBL4814013, “Scaffold repurposing of fendiline: Identification of potent KRAS plasma membrane localization inhibitors” (Eur J Med Chem, 2021)
